In ChEMBL document CHEMBL1132940, “Pharmacophore/receptor models for GABA(A)/BzR subtypes (alpha1beta3gamma2, alpha5beta3gamma2, and alpha6beta3gamma2) via a comprehensive ligand-mapping approach” (J Med Chem, 2000):

How the values were obtained:
[1] = target: T1, GABA-A receptor; alpha-1/beta-3/gamma-2 (Homo sapiens, UniProt P14867+P18507+P28472); assay: Binding affinity for human recombinant gamma-aminobutyric-acid (GABA) A receptor alpha-1-beta-3-gamma-2; assay type: protein-complex assay
T1 sequence (P14867 whole entry): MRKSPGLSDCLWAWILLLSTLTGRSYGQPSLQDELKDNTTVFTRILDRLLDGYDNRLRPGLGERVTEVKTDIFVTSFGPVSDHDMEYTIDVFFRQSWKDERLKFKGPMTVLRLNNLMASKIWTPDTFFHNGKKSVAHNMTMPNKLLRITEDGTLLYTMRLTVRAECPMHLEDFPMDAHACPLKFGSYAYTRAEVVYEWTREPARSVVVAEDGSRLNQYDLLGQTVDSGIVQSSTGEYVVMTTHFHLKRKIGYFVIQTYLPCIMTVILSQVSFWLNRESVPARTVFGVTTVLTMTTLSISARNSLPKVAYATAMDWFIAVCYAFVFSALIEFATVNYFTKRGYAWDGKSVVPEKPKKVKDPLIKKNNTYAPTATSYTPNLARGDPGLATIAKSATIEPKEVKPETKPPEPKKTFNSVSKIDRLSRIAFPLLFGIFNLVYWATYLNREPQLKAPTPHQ
T1 sequence (P18507 whole entry): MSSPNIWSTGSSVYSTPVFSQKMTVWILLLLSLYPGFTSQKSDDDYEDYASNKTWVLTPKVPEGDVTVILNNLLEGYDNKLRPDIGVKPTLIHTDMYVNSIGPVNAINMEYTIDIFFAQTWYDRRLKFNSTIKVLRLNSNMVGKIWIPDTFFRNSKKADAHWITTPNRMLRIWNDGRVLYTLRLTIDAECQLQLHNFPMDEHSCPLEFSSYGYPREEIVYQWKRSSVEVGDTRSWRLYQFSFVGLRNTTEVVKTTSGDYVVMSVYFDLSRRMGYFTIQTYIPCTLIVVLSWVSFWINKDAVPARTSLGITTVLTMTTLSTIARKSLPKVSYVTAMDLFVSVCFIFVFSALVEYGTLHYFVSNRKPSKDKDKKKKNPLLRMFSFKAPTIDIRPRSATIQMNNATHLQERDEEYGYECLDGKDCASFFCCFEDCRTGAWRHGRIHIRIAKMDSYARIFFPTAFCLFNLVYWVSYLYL
T1 sequence (P28472 whole entry): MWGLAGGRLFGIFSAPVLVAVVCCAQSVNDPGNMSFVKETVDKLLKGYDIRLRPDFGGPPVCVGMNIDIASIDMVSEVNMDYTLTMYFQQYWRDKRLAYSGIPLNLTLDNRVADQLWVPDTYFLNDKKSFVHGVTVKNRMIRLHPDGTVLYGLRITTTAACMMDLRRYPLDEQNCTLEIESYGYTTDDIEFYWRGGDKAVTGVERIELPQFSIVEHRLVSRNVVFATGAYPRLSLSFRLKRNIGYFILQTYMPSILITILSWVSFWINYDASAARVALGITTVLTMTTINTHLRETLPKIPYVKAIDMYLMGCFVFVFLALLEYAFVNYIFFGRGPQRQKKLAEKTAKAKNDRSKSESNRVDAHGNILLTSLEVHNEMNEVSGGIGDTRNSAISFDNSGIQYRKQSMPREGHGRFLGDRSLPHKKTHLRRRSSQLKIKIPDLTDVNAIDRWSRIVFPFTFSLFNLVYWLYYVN

[2] = target: T2, GABA-A receptor; alpha-2/beta-3/gamma-2 (Homo sapiens, UniProt P18507+P28472+P47869); assay: Binding affinity to human recombinant gamma-aminobutyric-acid (GABA) A receptor alpha-2-beta-3-gamma-2; assay type: protein-complex assay
T2 sequence (P18507 whole entry): T1 sequence (P18507 whole entry)
T2 sequence (P28472 whole entry): T1 sequence (P28472 whole entry)
T2 sequence (P47869 whole entry): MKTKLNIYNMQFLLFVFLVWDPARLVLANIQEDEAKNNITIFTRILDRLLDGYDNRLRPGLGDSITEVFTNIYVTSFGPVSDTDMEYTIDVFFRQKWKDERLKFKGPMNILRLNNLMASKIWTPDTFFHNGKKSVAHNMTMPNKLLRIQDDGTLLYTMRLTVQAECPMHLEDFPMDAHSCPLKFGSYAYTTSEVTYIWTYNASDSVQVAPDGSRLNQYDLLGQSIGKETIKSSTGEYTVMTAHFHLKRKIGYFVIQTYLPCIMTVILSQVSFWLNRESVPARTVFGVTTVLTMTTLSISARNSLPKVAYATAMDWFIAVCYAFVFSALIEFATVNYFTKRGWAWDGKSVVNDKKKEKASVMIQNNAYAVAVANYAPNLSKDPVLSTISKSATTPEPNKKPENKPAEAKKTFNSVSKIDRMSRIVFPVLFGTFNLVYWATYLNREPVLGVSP

[3] = target: T3, GABA-A receptor; alpha-5/beta-3/gamma-2 (Homo sapiens, UniProt P18507+P28472+P31644); assay: Binding affinity for human recombinant gamma-aminobutyric-acid (GABA) A receptor alpha-5-beta-3-gamma-2; assay type: protein-complex assay
T3 sequence (P18507 whole entry): T1 sequence (P18507 whole entry)
T3 sequence (P28472 whole entry): T1 sequence (P28472 whole entry)
T3 sequence (P31644 whole entry): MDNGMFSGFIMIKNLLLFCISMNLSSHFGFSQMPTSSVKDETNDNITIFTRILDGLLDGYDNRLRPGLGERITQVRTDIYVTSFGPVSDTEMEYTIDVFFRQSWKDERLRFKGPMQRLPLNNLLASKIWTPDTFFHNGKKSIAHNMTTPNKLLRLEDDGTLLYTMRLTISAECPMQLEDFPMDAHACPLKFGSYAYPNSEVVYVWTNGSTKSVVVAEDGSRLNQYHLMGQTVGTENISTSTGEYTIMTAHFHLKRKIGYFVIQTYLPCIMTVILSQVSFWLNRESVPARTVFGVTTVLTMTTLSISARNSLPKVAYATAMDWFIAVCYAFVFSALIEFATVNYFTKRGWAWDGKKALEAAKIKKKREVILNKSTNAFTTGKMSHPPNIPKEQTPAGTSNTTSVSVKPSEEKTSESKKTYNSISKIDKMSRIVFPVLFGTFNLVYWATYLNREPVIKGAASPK

[4] = target: T4, GABA-A receptor; alpha-3/beta-3/gamma-2 (Homo sapiens, UniProt P18507+P28472+P34903); assay: Binding affinity for human recombinant gamma-aminobutyric-acid (GABA) A receptor alpha-3-beta-3-gamma-2; assay type: protein-complex assay
T4 sequence (P18507 whole entry): T1 sequence (P18507 whole entry)
T4 sequence (P28472 whole entry): T1 sequence (P28472 whole entry)
T4 sequence (P34903 whole entry): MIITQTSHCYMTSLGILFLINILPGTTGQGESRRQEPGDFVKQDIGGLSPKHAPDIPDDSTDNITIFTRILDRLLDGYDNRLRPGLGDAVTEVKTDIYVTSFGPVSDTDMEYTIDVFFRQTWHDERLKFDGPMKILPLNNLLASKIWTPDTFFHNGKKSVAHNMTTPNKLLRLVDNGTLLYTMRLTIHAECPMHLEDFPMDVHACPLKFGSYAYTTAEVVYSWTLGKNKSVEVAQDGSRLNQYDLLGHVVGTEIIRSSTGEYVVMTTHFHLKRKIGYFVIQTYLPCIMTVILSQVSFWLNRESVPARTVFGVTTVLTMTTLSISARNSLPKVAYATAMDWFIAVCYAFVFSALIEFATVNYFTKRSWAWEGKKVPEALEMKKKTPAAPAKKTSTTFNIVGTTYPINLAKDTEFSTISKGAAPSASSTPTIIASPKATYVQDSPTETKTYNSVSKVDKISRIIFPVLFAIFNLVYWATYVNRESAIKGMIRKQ

[5] = target: GABA-A receptor; alpha-6/beta-3/gamma-2 (Homo sapiens, UniProt P18507+P28472+Q16445); assay: Binding affinity for human recombinant gamma-aminobutyric-acid (GABA) A receptor alpha-6-beta-3-gamma-2; assay type: protein-complex assay
How it was run: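 Ltk⁻ cells expressing human α6β3γ2 were harvested by scraping into PBS, centrifuged at 3000g and resuspended in 10 mM KH₂PO₄/100 mM KCl (pH 7.4). Incubation was 1 h at 4 °C with filter harvest and scintillation counting.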

[6] = Selectivity ratio of alpha1 beta-3 gamma2 GABA A / BzR and alpha5 beta-3 gamma2 GABA A / BzR

GABA-A receptor; alpha-6/beta-3/gamma-2, sequence (Q16445 whole entry, one chain of several): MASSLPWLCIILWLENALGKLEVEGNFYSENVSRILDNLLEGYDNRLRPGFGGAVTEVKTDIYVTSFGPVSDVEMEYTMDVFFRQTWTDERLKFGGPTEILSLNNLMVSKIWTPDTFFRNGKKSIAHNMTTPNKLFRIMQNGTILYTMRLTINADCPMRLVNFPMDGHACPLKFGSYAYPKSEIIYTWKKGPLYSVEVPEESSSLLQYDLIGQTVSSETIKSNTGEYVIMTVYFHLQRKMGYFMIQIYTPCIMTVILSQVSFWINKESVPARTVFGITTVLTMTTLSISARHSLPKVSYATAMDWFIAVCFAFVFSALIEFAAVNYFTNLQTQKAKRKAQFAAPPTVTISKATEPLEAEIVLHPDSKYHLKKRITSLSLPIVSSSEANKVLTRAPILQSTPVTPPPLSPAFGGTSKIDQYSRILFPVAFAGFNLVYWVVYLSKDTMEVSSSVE

| SMILES | Ki [1] [nM] | Ki [2] [nM] | Ki [3] [nM] | Ki [4] [nM] | Ki [5] [nM] | Ratio [6] |
| --- | --- | --- | --- | --- | --- | --- |
| CCCC(=O)c1cc2c(cn1)[nH]c1ccccc12 | 2.1 | 16 | 995 | 21 | > 3000 | – |
| CCCOc1ccc2c(c1)c1c(COC)c(C(=O)OCC)ncc1n2C | 25.6 | 105 | 161 | 164 | > 10000 | – |
| c1ccc2c(c1)[nH]c1c2ncc2[nH]c3ccccc3c21 | 1.1 | 1.2 | 40.3 | 1.1 | > 1000 | – |
| Clc1ccc2c(c1)[nH]c1c2ncc2[nH]c3ccccc3c21 | 3.9 | 12.2 | 210 | 24.4 | > 10000 | – |
| c1cnc2c3[nH]cc4[nH]c5ccccc5c4c-3nc2c1 | 28 | 118 | 1000 | 156 | > 10000 | – |
| CCOC(=O)c1[nH]cc2nc3ccc(OCc4ccc5ccccc5c4)cc3c-2c1CC | 183 | 291 | 270 | 300 | > 10000 | – |
| COC(=O)c1cc2c3cc(NC4CCCCC4)ccc3nc-2c[nH]1 | 2.39 | 17.4 | 316 | 14.4 | > 10000 | – |
| COC(=O)c1cc2c3cc(NCc4ccc5ccccc5c4)ccc3nc-2c[nH]1 | 30.7 | 205 | 814 | 271 | > 10000 | – |
| CN1Cc2c(C(=O)OC(C)(C)C)ncn2-c2ccc(N=[N+]=[N-])cc2C1=O | – | 22.1 | – | 9.84 | – | 24.3 |
| O=c1c2cnc3ccccc3c2[nH]n1-c1ccc(Br)cc1 | 0.18 | 0.21 | 1.3 | 0.25 | 40 | – |
| C#Cc1ccc2ncc3c(=O)n(-c4ccccc4)[nH]c3c2c1 | 0.08 | 0.06 | 0.08 | 0.02 | – | – |
| O=C1C2C=Nc3ccccc3C2=NN1c1ccccc1 (stereo unspecified) [CGS-8216] | 0.05 | 0.08 | 0.25 | 0.12 | 17 | – |
| c1ccc2c(c1)[nH]c1cnc3c(nc4ccccn43)c12 | 105 | 228 | > 3000 | 284 | > 10000 | – |
| N#CSc1ccc2[nH]c3cnc(SC#N)cc3c2c1 | 13.6 | 423 | 2910 | – | > 5000 | – |
| c1ccc2c(c1)[nH]c1cnc3c4cccnc4[nH]c3c12 | 2.2 | 11.5 | 200 | 16.3 | > 10000 | – |
| CC(C)c1nc(-c2ncn3c2CN(C)C(=O)c2c(Cl)cccc2-3)no1 | 0.4 | 2.08 | 1.54 | 1.16 | 227 | – |
| CCCOc1ccc2[nH]c3cnc(C(=O)NN)c(COC)c3c2c1 | 46 | 422 | 108 | 400 | > 300 | – |
| CN1C(=O)CN=C(c2ccsc2)c2cc(Cl)ccc21 | > 300 | > 300 | > 300 | > 300 | > 300 | – |
| CCOC(=O)c1[nH]cc2nc3ccc(OC)cc3c-2c1CC | 1.6 | 2.9 | 1 | 2.8 | > 1000 | – |
| Clc1cccn2c1nc1c3c4ccccc4nc-3c[nH]c12 | > 3000 | > 3000 | > 10000 | > 3000 | > 10000 | – |
| O=C1CN=C(c2ccccc2[N+](=O)[O-])c2cc(Br)ccc2N1 | – | 31 | 199 | 52 | > 3000 | 0.08 |
| CCc1c(C(=O)NN)[nH]cc2nc3cc(OC)c(OC)cc3c1-2 | 896 | > 1000 | 91.5 | 570 | > 3000 | – |
| CCCCCCCCOc1ccc2c(c1)c1c(CC)c(C(=O)OCC)ncc1n2C | > 1000 | > 1000 | > 1000 | > 1000 | > 1000 | – |
| O=c1c2cnc3ccc(Cl)cc3c2[nH]n1-c1ccccc1 | 0.23 | 0.17 | 0.44 | 0.12 | 17.3 | – |
| COC(=O)c1cc2c(cn1)[nH]c1ccc(NCc3ccccc3)cc12 | 5.42 | 30.2 | 475 | 48.9 | > 10000 | – |
| Cc1nnc2n1-c1ccc(Cl)cc1C(c1ccccc1Cl)=NC2 [TRIAZOLAM] | – | 0.59 | – | – | > 10000 | – |
| c1ccc2c(c1)[nH]c1cnc3c4ccncc4[nH]c3c12 | 3 | 23.8 | 240 | 30.5 | > 10000 | – |
| O=[N+]([O-])c1ccc2[nH]c3cnc([N+](=O)[O-])cc3c2c1 | 12.9 | 83.1 | 314 | – | > 50000 | – |
| C#Cc1ccc(-n2[nH]c3c(cnc4ccccc43)c2=O)cc1 | 0.07 | 0.03 | 0.17 | 0.04 | – | – |
